EBV gp42 block: inhibitors of Epstein-Barr virus glycoprotein 42. Fluorescence polarization binding assay, mP read-out. 220,000 compounds, 0.42% hits. inhibition, % (tested at 21.74 µM). Q1HVG2; in the data active = inhibition above about 50%
LANA DNA inh: inhibitors of KSHV LANA C-terminal domain DNA binding; MBP-C-LANA/FAM-LBS DNA binding, fluorescence polarization; inhibition, % at 9 µM; 340,000 compounds, 0.078% hits;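 active = highest replicate inhibition at or above 60% at 9 µM, even if other replicates fall short; inactive = all replicates below 60% inhibition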
MEX-5 binding: C. elegans MEX-5 TCR-2 RNA binding activity; 300,000 compounds, 0.38% hits; AID 1832; MEX-5/FITC-TCR2 RNA binding, fluorescence polarization; active compounds read low; activity score (negative = inhibition of binding), % at 10 µM;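 active = inhibition past about -25% in most replicates, and total fluorescence under double the plate's negative control median, limit read from the data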
T cell modulator: T cell immune modulation candidate; 2C CD8+ T cell-vesicle binding, flow cytometry; active compounds read low; response (vesicle binding), % at 7 µM; 330,000 compounds, 0.068% hits; AID 2052;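 active = response, share of CD8 T cells binding vesicles, and their 90th percentile fluorescence all below set limits, cut at about 80% in these data, passing the limit was not always enough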;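 also: values below 100% mean blocked vesicle binding to the CD8+ T cells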
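Assay system: 2C TCR transgenic mouse naive CD8+ T cells, MACS-purified | Read-out: CD8+ gate FL2 mean fluorescence as % of same-row positive control | Signal: High-throughput flow cytometry with anti-B7-1 and anti-CD8 staining | Timing: Binding step 1.5 h, 37 °C, antibody labelling 20 min, ice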
GRK2 inh: inhibitors of human GRK2 displacing RNA aptamer | inhibition of aptamer binding, % at 10 µM | bead flow cytometry, FAM-aptamer displacement from GRK2 | 330,000 compounds, 0.59% hits | AID 488847;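 active = inhibition of aptamer binding above 40%, roughly 3 SD of noise, on plates passing a quality check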;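 also: median bead fluorescence of bound FAM aptamer so fluorescent compounds give negative values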
Keap1-Nrf2 PPI: inhibitors of human Keap1-Nrf2 protein-protein interaction | AID 504523 | Q14145 | inhibition, % at 9.4 µM | 340,000 compounds, 0.15% hits | Keap1 Kelch-Nrf2 peptide fluorescence polarization, 1536-well; in the data active = inhibition above about 12%;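 also: human Keap1 Kelch domain with fluorescein labeled Nrf2 9mer peptide probe; higher means more block of Keap1 binding to Nrf2 peptide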
Target sequence (Q14145 whole entry, looked up, the tested form may be a part): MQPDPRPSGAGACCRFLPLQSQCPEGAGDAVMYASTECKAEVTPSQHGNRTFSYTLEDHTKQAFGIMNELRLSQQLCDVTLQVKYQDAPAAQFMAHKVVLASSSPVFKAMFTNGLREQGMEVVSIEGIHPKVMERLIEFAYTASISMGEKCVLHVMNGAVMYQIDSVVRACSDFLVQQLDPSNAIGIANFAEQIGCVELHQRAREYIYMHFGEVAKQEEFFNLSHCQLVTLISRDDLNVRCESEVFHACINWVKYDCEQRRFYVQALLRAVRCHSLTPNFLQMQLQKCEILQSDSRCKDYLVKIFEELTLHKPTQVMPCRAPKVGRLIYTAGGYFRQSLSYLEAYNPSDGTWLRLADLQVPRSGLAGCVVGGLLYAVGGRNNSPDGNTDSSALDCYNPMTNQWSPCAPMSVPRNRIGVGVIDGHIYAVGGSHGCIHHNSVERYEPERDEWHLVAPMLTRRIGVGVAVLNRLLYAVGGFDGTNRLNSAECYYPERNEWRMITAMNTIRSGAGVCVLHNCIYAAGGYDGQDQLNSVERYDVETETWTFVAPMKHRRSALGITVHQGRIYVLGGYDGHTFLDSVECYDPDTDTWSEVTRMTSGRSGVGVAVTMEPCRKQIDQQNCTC
GRK2 CP1: confirmation of human GRK2 inhibitors displacing RNA aptamer; shares compounds with GRK2 inh; 2,000 compounds, 4% hits; aptamer displacement, % at 10 µM; bead-bound GRK2, FAM-aptamer displacement, flow cytometry;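 active = aptamer displacement above 40%, near three times the noise of non-fluorescent compounds, on plates passing quality checks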;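 also: negative values mostly reflect intrinsic compound fluorescence rather than true enhancement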
FAM quench CP1: quenches fluorescent RNA aptamer, GRK2 hit artifact. fluorescence response (% of DMSO), % at 10 µM. AID 504580. shares compounds with GRK2 inh. Carboxyfluorescein RNA aptamer on beads, flow cytometry quenching; active compounds read low. 2,000 tested, under 10 active;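 active = compounds that quench the bead-bound fluorescent RNA probe, cutting fluorescence to under half of the solvent control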;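 also: counterscreen run without GRK2 so only probe quenching by compound is measured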
GRK2 confirm 2: confirmation of human GRK2 inhibitors binding RNA aptamer site. shares compounds with GRK2 inh. bead-bound GRK2, FAM-aptamer displacement, flow cytometry. inhibition of aptamer binding, % at 10 µM. 360 tested, under 10 active;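 active = inhibition of aptamer binding above 40%, about triple the noise seen with nonglowing compounds, on plates passing quality control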;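 also: negative values mostly come from compounds that fluoresce themselves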
FAM quench SP: aptamer fluorescence quenching in GRK2 counter-screen; fluorescence response vs DMSO, % at 10 µM; 360 tested, under 10 active; AID 588494; carboxyfluorescein RNA aptamer beads, flow cytometry quenching; active compounds read low; shares compounds with GRK2 inh;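 active = response vs DMSO under 50%, meaning signal dropped by over half, treated as fluorescence quencher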;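 also: labelled aptamer on streptavidin beads without GRK2 as a quench counter-screen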
Numbers stand for hits; i = inactive; nt = no result shown. Hits are enriched below; roughly 1.3% of the tested compounds scored in any of these assays.

SMILES | EBV gp42 block | LANA DNA inh | MEX-5 binding | T cell modulator | GRK2 inh | Keap1-Nrf2 PPI | GRK2 CP1 | FAM quench CP1 | others
CC1Nc2nc(N(C)C)[nH]c(=O)c2NC1C (stereo unspecified) | i | i | nt | i | i | i | i | i
COc1cc(SC)ccc1C(=O)NNC(=O)c1cc(C)oc1C | nt | i | i | i | 45.0 | i | i | i
C=CCOc1cccc(C2/C(=C(/O)c3ccc4c(c3)CC(C)O4)C(=O)C(=O)N2CCN2CCOCC2)c1 (stereo unspecified) | nt | i | i | i | i | i | nt | nt
CCOC(=O)c1c2n(c3ccc(O)cc13)CCCCC2 | i | i | i | i | i | i | nt | nt
CCOc1cc(N2CCOCC2)c(OCC)cc1NC(=O)c1ccc(F)c(S(=O)(=O)N2CCOCC2)c1 | nt | i | nt | nt | nt | i | i | i
Cc1ccc2c(Cl)cc(Cl)c(OCC(=O)NC(=O)NCc3ccco3)c2n1 | i | i | i | i | i | i | nt | nt
CCNc1nc(NCC)n2c(SCC(=O)Nc3cc(OC)ccc3OC)nnc2n1 | nt | i | i | i | i | i | nt | nt | GRK2 confirm 2=i;FAM quench SP=i
Fc1ccccc1N1CCN(C(c2ccncc2)c2nnnn2C2CCCC2)CC1 (stereo unspecified) | i | i | i | i | 53 | i | i | i
O=C(Oc1cc(=O)oc2ccccc12)c1ccccc1 | i | i | i | i | 100.0 | i | i | i
O=C(NCc1ccncc1)c1cccc(Cn2cc(Br)cn2)c1 | i | i | nt | i | i | i | i | i
CCCCCC(=O)N1CC2(CC(c3cccc(NC(=O)[C@@H]4CCC(=O)N4)c3)=NO2)C[C@@H]1C(N)=O (stereo partly specified) | i | i | i | i | i | i | nt | nt | GRK2 confirm 2=i;FAM quench SP=i
CCC(c1nnnn1C1CCCC1)N1CCN(c2ccccc2F)CC1 (stereo unspecified) | i | i | i | i | i | i | nt | nt
c1ccc(-c2nnc(-c3ccccn3)s2)nc1 | i | i | i | i | i | i | nt | nt
O=C(c1ccc(Cl)cc1)N1CCC(C(=O)N2CCN(c3ncccn3)CC2)CC1 | nt | i | nt | i | i | i | nt | nt
CCC1Sc2ccccc2N(CC(=O)NCCC(C)C)C1=O (stereo unspecified) | i | i | i | i | i | i | i | i
CCN(CC)S(=O)(=O)c1ccc(N2CCOCC2)c(NC(=O)CC23CC4CC(CC(Br)(C4)C2)C3)c1 | i | i | i | i | 100.0 | i | nt | nt | GRK2 confirm 2=i;FAM quench SP=i
C=CCn1c(=O)c2ccc(C(=O)NCc3ccccc3)cc2n(Cc2cccc(Cl)c2)c1=O | i | i | i | i | i | i | nt | nt
Cc1c(Cl)cccc1NS(=O)(=O)c1cn(C)c(=O)n(C)c1=O | nt | i | i | i | 59 | i | i | i
CCOc1cc(N2CCOCC2)c(OCC)cc1NC(=O)CN1CCc2ccccc2C1 | i | i | i | i | i | i | nt | nt
Cc1ccc(-c2cc(C(=O)NCc3cccs3)no2)cc1 | i | i | i | i | i | i | nt | nt
Cn1c(NCc2ccccc2O)nc2ccccc21 | i | i | i | i | 45.0 | i | i | i
COc1ccc(C(=O)NCC(=O)N2CCC3(CC2)NCCc2[nH]cnc23)cc1 | nt | i | i | i | i | i | nt | nt
CC(=O)c1ccc(NC(=O)c2cccc(N3C(=O)c4ccccc4C3=O)c2)cc1 | nt | i | i | i | 48 | i | nt | nt | GRK2 confirm 2=i;FAM quench SP=i
CC1(C)Cc2ccccc2-c2nnc(-c3cccnc3)n21 | i | i | i | i | 100 | i | nt | nt | GRK2 confirm 2=i;FAM quench SP=i
COc1ccc(C(=O)Nc2ccccc2NC(=O)c2ccco2)cc1OC | i | i | i | i | 44.0 | i | i | i
SMILES | EBV gp42 block | LANA DNA inh | MEX-5 binding | T cell modulator | GRK2 inh | Keap1-Nrf2 PPI | GRK2 CP1 | FAM quench CP1 | others
CCCCOc1ccc(C2C3CN(C(=O)OCC)CC=C3C(C#N)=C(N)C2(C#N)C#N)cc1OC (stereo unspecified) | i | i | i | i | i | i | nt | nt
O=C(CCCl)N1c2ccccc2C=Cc2ccccc21 | nt | i | nt | nt | nt | i | nt | nt
Cc1cccc(Oc2ccc(S(=O)(=O)N3CCCCC3)cc2NC(=O)C2=COCCO2)c1 | nt | i | nt | i | i | i | i | i
O=C(CNc1cccc(F)c1)N1CCc2ccccc2C1 | nt | i | i | i | 51.0 | i | nt | nt | GRK2 confirm 2=i;FAM quench SP=i
C=CCN1C(=O)/C(=C/c2ccc(OCC(=O)O)cc2)S/C1=N/c1nccs1 | i | i | i | i | i | i | nt | nt
O=C(Nc1nc2c(ccc3ccccc32)s1)c1ccco1 | i | i | i | i | i | i | nt | nt | GRK2 confirm 2=i;FAM quench SP=i
O=C(Cn1cnc2c(nnn2Cc2ccccc2F)c1=O)OCc1ccccc1 | i | i | nt | i | 82.0 | i | i | i
Nc1ccc(C(=O)O)cc1[N+](=O)[O-] | i | i | nt | i | i | i | nt | nt
C[C@@H]1O[C@@H](Oc2c(-c3ccc(O)c(O)c3)oc3cc(O)cc(O)c3c2=O)[C@H](O)[C@H](O)[C@H]1O | nt | i | nt | i | i | i | nt | nt
O=[N+]([O-])c1ccc(-n2cc(-c3ccccc3)nn2)cc1 | nt | i | i | i | i | i | nt | nt
CN(N)c1nc(C(F)(F)F)nc2ccccc12 | i | i | i | i | i | i | nt | nt
O=C(CSc1cn(CCNC(=O)c2cccs2)c2ccccc12)NCC1CCCO1 (stereo unspecified) | i | i | i | i | i | i | nt | nt | GRK2 confirm 2=i;FAM quench SP=i
CC(C)CCN1CCN(Cc2ccc(Oc3ncccn3)cc2)CC1CCO (stereo unspecified) | i | i | i | i | i | i | nt | nt
CC(C)c1c(O)nc(SCc2ccc(F)cc2)[nH]c1=O | nt | i | i | i | 60.0 | i | i | i
COc1ccc2oc(C(=O)N3CCN(S(=O)(=O)c4cccc([N+](=O)[O-])c4)CC3)c(C)c2c1 | nt | i | i | i | i | i | nt | nt
COC(=O)c1ccc(NC(=O)CSc2nnc(COc3c(C)cccc3C)o2)cc1 | i | i | i | i | i | i | nt | nt
CCn1c(=O)c([N+](=O)[O-])c(NCCCn2ccnc2)c2ccccc21 | i | i | i | i | i | i | nt | nt
CCCCn1c(N)c(N(C)C(=O)c2ccc(-n3cccn3)cc2)c(=O)[nH]c1=O | nt | i | nt | i | i | i | nt | nt
O=C(NN1C(=O)/C(=C/c2cc([N+](=O)[O-])ccc2O)SC1=S)c1ccccc1O | nt | nt | i | i | i | nt | nt | nt
CCc1ccc2[nH]c(=O)c(CN(Cc3ccc(OC)cc3)Cc3nnnn3CCOC)cc2c1 | i | i | i | nt | nt | i | nt | nt
